Test results published in ChEMBL document CHEMBL4689842, “EUbOPEN Chemogenomics Library wave 1” (2021).

System: HEK-293T
Assay: Multiplex assay against HEK293T;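 for Population Tubulin-Different-Phenotype (%): share of the cells with healthy nuclei that show this phenotype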
Type: toxicity, cell-based
Settings: human
In short: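 Cells were classed with CellPathfinder machine-learning gating, first as Hoechst high-intensity objects or normal cells, then (normal cells) as healthy, pyknosed or fragmented nuclei, and finally (pyknosed cells) as mitotic or apoptotic. Staining of live cells at seeding used Hoechst33342, BioTracker Green Microtubule Cytoskeleton Dye, MitoTracker Red and Annexin V Alexa Fluor 680, with imaging on a CQ1 microscope at 37°C and 5% CO2 after compound addition. Tubulin, mitochondrial-mass and membrane-permeability phenotypes are per cents of healthy-nucleus cells.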

[1] = 12 h, 1 µM, compound concentration 1 uM, replicate 1
[2] = 12 h, 1 µM, compound concentration 1 uM, replicate 2
[3] = 12 h, 10 µM, compound concentration 10 uM, replicate 1
[4] = 12 h, 10 µM, compound concentration 10 uM, replicate 2
[5] = 24 h, 1 µM, compound concentration 1 uM, replicate 1
[6] = 24 h, 1 µM, compound concentration 1 uM, replicate 2
[7] = 24 h, 10 µM, compound concentration 10 uM, replicate 1
[8] = 24 h, 10 µM, compound concentration 10 uM, replicate 2
[9] = 48 h, 1 µM, compound concentration 1 uM, replicate 1
[10] = 48 h, 1 µM, compound concentration 1 uM, replicate 2
[11] = 48 h, 10 µM, compound concentration 10 uM, replicate 1
[12] = 48 h, 10 µM, compound concentration 10 uM, replicate 2

## CN(C)C(=O)N[C@H]1CC[C@H](CCN2CCN(c3cccc(Cl)c3Cl)CC2)CC1.Cl [CARIPRAZINE HYDROCHLORIDE]
[1]
  Population Apoptotic (%): 48%
  Population Fragmented Nuclei (%): 12%
  Population Healthy Nuclei (%): 44%
  Population Hoechst High Intensity Objects (%): 13%
  Population Membrane Permeable-Phenotype (%): 1%
  Population Mitochondria Different-Phenotype (%): 88%
  Population Mitotic Cells (%): 51%
  Population Normal (%): 86%
  Population Pyknosed Nuclei (%): 42%
  Population Tubulin-Different-Phenotype (%): 59%
  Total Cell Count: 326
[2]
  Population Apoptotic (%): 20%
  Population Fragmented Nuclei (%): 4%
  Population Healthy Nuclei (%): 42%
  Population Hoechst High Intensity Objects (%): 4%
  Population Membrane Permeable-Phenotype (%): 2%
  Population Mitochondria Different-Phenotype (%): 32%
  Population Mitotic Cells (%): 79%
  Population Normal (%): 95%
  Population Pyknosed Nuclei (%): 53%
  Population Tubulin-Different-Phenotype (%): 24%
  Total Cell Count: 213
[3]
  Population Apoptotic (%): 85%
  Population Fragmented Nuclei (%): 7%
  Population Healthy Nuclei (%): 25%
  Population Hoechst High Intensity Objects (%): 15%
  Population Membrane Permeable-Phenotype (%): 1%
  Population Mitochondria Different-Phenotype (%): 98%
  Population Mitotic Cells (%): 14%
  Population Normal (%): 84%
  Population Pyknosed Nuclei (%): 67%
  Population Tubulin-Different-Phenotype (%): 98%
  Total Cell Count: 285
[4]
  Population Apoptotic (%): 83%
  Population Fragmented Nuclei (%): 4%
  Population Healthy Nuclei (%): 16%
  Population Hoechst High Intensity Objects (%): 6%
  Population Membrane Permeable-Phenotype (%): 6%
  Population Mitochondria Different-Phenotype (%): 96%
  Population Mitotic Cells (%): 16%
  Population Normal (%): 93%
  Population Pyknosed Nuclei (%): 79%
  Population Tubulin-Different-Phenotype (%): 93%
  Total Cell Count: 210
[5]
  Population Apoptotic (%): 46%
  Population Fragmented Nuclei (%): 14%
  Population Healthy Nuclei (%): 57%
  Population Hoechst High Intensity Objects (%): 11%
  Population Membrane Permeable-Phenotype (%): 1%
  Population Mitochondria Different-Phenotype (%): 77%
  Population Mitotic Cells (%): 53%
  Population Normal (%): 88%
  Population Pyknosed Nuclei (%): 27%
  Population Tubulin-Different-Phenotype (%): 55%
  Total Cell Count: 379
[6]
  Population Apoptotic (%): 12%
  Population Fragmented Nuclei (%): 2%
  Population Healthy Nuclei (%): 63%
  Population Hoechst High Intensity Objects (%): 2%
  Population Membrane Permeable-Phenotype (%): 4%
  Population Mitochondria Different-Phenotype (%): 34%
  Population Mitotic Cells (%): 87%
  Population Normal (%): 97%
  Population Pyknosed Nuclei (%): 33%
  Population Tubulin-Different-Phenotype (%): 33%
  Total Cell Count: 275
[7]
  Population Apoptotic (%): 90%
  Population Fragmented Nuclei (%): 11%
  Population Healthy Nuclei (%): 29%
  Population Hoechst High Intensity Objects (%): 14%
  Population Membrane Permeable-Phenotype (%): 0%
  Population Mitochondria Different-Phenotype (%): 98%
  Population Mitotic Cells (%): 9%
  Population Normal (%): 85%
  Population Pyknosed Nuclei (%): 59%
  Population Tubulin-Different-Phenotype (%): 100%
  Total Cell Count: 289
[8]
  Population Apoptotic (%): 87%
  Population Fragmented Nuclei (%): 3%
  Population Healthy Nuclei (%): 37%
  Population Hoechst High Intensity Objects (%): 7%
  Population Membrane Permeable-Phenotype (%): 2%
  Population Mitochondria Different-Phenotype (%): 97%
  Population Mitotic Cells (%): 12%
  Population Normal (%): 92%
  Population Pyknosed Nuclei (%): 58%
  Population Tubulin-Different-Phenotype (%): 96%
  Total Cell Count: 241
[9]
  Population Apoptotic (%): 29%
  Population Fragmented Nuclei (%): 9%
  Population Healthy Nuclei (%): 78%
  Population Hoechst High Intensity Objects (%): 7%
  Population Membrane Permeable-Phenotype (%): 0%
  Population Mitochondria Different-Phenotype (%): 37%
  Population Mitotic Cells (%): 70%
  Population Normal (%): 92%
  Population Pyknosed Nuclei (%): 12%
  Total Cell Count: 609
[10]
  Population Apoptotic (%): 10%
  Population Fragmented Nuclei (%): 6%
  Population Healthy Nuclei (%): 80%
  Population Hoechst High Intensity Objects (%): 2%
  Population Membrane Permeable-Phenotype (%): 2%
  Population Mitochondria Different-Phenotype (%): 15%
  Population Mitotic Cells (%): 89%
  Population Normal (%): 97%
  Population Pyknosed Nuclei (%): 13%
  Population Tubulin-Different-Phenotype (%): 35%
  Total Cell Count: 516
[11]
  Population Apoptotic (%): 78%
  Population Fragmented Nuclei (%): 16%
  Population Healthy Nuclei (%): 41%
  Population Hoechst High Intensity Objects (%): 15%
  Population Membrane Permeable-Phenotype (%): 0%
  Population Mitochondria Different-Phenotype (%): 99%
  Population Mitotic Cells (%): 21%
  Population Normal (%): 84%
  Population Pyknosed Nuclei (%): 42%
  Population Tubulin-Different-Phenotype (%): 94%
  Total Cell Count: 342
[12]
  Population Apoptotic (%): 82%
  Population Fragmented Nuclei (%): 7%
  Population Healthy Nuclei (%): 51%
  Population Hoechst High Intensity Objects (%): 6%
  Population Mitochondria Different-Phenotype (%): 95%
  Population Mitotic Cells (%): 17%
  Population Normal (%): 93%
  Population Pyknosed Nuclei (%): 41%
  Population Tubulin-Different-Phenotype (%): 92%
  Total Cell Count: 274
